# ChEMBL document CHEMBL1275308, “Synthesis, analgesic and anti-inflammatory evaluation of some novel quinazoline derivatives” (Eur J Med Chem, 2010)
# Active and inactive are the calls of the source.
# What was measured:
# Mus musculus [1] = experiment: Analgesic activity against heat induced nociception in Swiss albino mouse assessed as increase in latency at 100 mg/kg, po measured 60 mins post compound dose by hot plate method relative to pretreatment level; format: functional
# In short: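 Mice; test compounds and indomethacin, each at 100 mg/kg orally as a suspension in 1% carboxymethyl cellulose. Six groups of six animals, with a vehicle negative control. Reaction time recorded at 30 min, 1, 2 and 3 h after treatment, cut-off 10 s. Effect expressed as percentage of the pretreatment level. Values are means.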
# Rattus norvegicus = experiment: Antiinflammatory activity in rat assessed as inhibition of formaldehyde-induced paw edema at 100 mg/kg, po qd for 4 days administered 1 hr before formaldehyde challenge measured 2 hrs post formaldehyde challenge relative to untreated control; format: functional
# In short: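 Rats dosed orally at 100 mg/kg once daily for 4 d, with an indomethacin reference and a vehicle control. Right hind paw volume measured by plethysmometer before challenge. 0.2 mL of 10% w/v formaldehyde injected subplantar 1 h after drug. Paw volume measured 1 and 2 h after injection. Results given as % inhibition versus control; means, ANOVA with Dunnett's test.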
# Mus musculus [2] = experiment: Toxicity in mouse assessed as mortality at 750 mg/kg, po measured 24 hrs post dose; format: organism-based; design: dose 750 mg/kg, route oral; details: in vivo
# Mus musculus [3] = experiment: Toxicity in mouse assessed as incidence of toxic symptoms at 750 mg/kg, po measured 24 hrs post dose; format: organism-based; design: dose 750 mg/kg, route oral; details: in vivo
# Mus musculus [4] = experiment: Toxicity in mouse assessed as induction of urination at 500 to 1000 mg/kg, po measured within 24 hrs post dose; format: organism-based; design: dose 500-1000 mg/kg, route oral; details: in vivo
# Mus musculus [5] = experiment: Toxicity in mouse assessed as mortality at 1000 mg/kg, po measured 24 hrs post dose; format: organism-based; design: dose 1000 mg/kg, route oral; details: in vivo
# Mus musculus [6] = experiment: Toxicity in mouse assessed as mortality at 500 mg/kg, po measured 24 hrs post dose; format: organism-based; design: dose 500 mg/kg, route oral; details: in vivo
# Mus musculus [7] = experiment: Toxicity in mouse assessed as incidence of toxic symptoms at 500 mg/kg, po measured 24 hrs post dose; format: organism-based; design: dose 500 mg/kg, route oral; details: in vivo
# Mus musculus [8] = experiment: Toxicity in mouse assessed as incidence of toxic symptoms at 1000 mg/kg, po measured 24 hrs post dose; format: organism-based; design: dose 1000 mg/kg, route oral; details: in vivo
# Mus musculus [9] = experiment: Toxicity in mouse assessed as induction of muscle relaxation at 500 to 1000 mg/kg, po measured within 24 hrs post dose; format: organism-based; design: dose 500-1000 mg/kg, route oral; details: in vivo
# Mus musculus [10] = experiment: Toxicity in mouse assessed as induction of sedation at 500 to 1000 mg/kg, po measured within 24 hrs post dose; format: organism-based; design: dose 500-1000 mg/kg, route oral; details: in vivo
# Mus musculus [11] = experiment: Toxicity in mouse assessed as induction of calmness at 500 to 1000 mg/kg, po measured within 24 hrs post dose; format: organism-based; design: dose 500-1000 mg/kg, route oral; details: in vivo
Compound,Activity (Mus musculus [1]),inhibition in vivo at 100 mg/kg (Rattus norvegicus),Activity (Mus musculus [2]),Activity (Mus musculus [3]),Activity (Mus musculus [4]),Activity (Mus musculus [5]),Activity (Mus musculus [6]),Activity (Mus musculus [7]),Activity (Mus musculus [8]),Activity (Mus musculus [9]),Activity (Mus musculus [10]),Activity (Mus musculus [11])
Clc1ccc(-c2nc(N3CCN(c4ccccc4)CC3)c3ccccc3n2)cc1,inactive,12.6%,–,–,–,–,–,–,–,–,–,–
c1ccc(-c2nc(N3CCN(c4ccccc4)CC3)c3ccccc3n2)cc1,107.3%,77.4%,Non-toxic,Non-toxic,Toxic,Non-toxic,Non-toxic,Non-toxic,Non-toxic,–,–,–
Clc1ccc(-c2nc(N3CCN(c4ccccc4)CC3)c3cc(I)ccc3n2)cc1,inactive,13.5%,–,–,–,–,–,–,–,–,–,–
CN1CCN(c2nc(-c3ccccc3)nc3ccccc23)CC1,86.2%,45.2%,–,–,–,–,–,–,–,–,–,–
Clc1ccc(-c2nc(N3CCN(c4ccccc4)CC3)c3cc(Br)ccc3n2)cc1,inactive,16.2%,Non-toxic,Non-toxic,–,Non-toxic,Non-toxic,Non-toxic,Non-toxic,Toxic,Toxic,Toxic
Ic1ccc2nc(-c3ccccc3)nc(N3CCN(c4ccccc4)CC3)c2c1,inactive,39.2%,Non-toxic,Non-toxic,–,Non-toxic,Non-toxic,Non-toxic,Non-toxic,Toxic,Toxic,Toxic
Brc1ccc2nc(-c3ccccc3)nc(N3CCC(c4ccccc4)CC3)c2c1,89.8%,57.6%,Non-toxic,Non-toxic,–,Non-toxic,Non-toxic,Non-toxic,Non-toxic,–,–,–
CN1CCN(c2nc(-c3ccccc3)nc3ccc(Br)cc23)CC1,inactive,45%,–,–,–,–,–,–,–,–,–,–
CN1CCN(c2nc(-c3ccc(Cl)cc3)nc3ccc(Br)cc23)CC1,inactive,20%,–,–,–,–,–,–,–,–,–,–
Clc1ccc(-c2nc(N3CCC(c4ccccc4)CC3)c3ccccc3n2)cc1,87.3%,53.7%,–,–,–,–,–,–,–,–,–,–
CN1CCN(c2nc(-c3ccccc3)nc3ccc(I)cc23)CC1,inactive,39.6%,–,–,–,–,–,–,–,–,–,–
Ic1ccc2nc(-c3ccccc3)nc(N3CCC(c4ccccc4)CC3)c2c1,110.2%,82.5%,Non-toxic,Non-toxic,Toxic,Non-toxic,Non-toxic,Non-toxic,Non-toxic,–,–,–
CN1CCN(c2nc(-c3ccc(Cl)cc3)nc3ccc(I)cc23)CC1,inactive,17%,–,–,–,–,–,–,–,–,–,–
c1ccc(-c2nc(N3CCC(c4ccccc4)CC3)c3ccccc3n2)cc1,153.8%,85.3%,Non-toxic,Non-toxic,–,Non-toxic,Non-toxic,Non-toxic,Non-toxic,–,–,–
Clc1ccc(-c2nc(N3CCC(c4ccccc4)CC3)c3cc(I)ccc3n2)cc1,inactive,41.4%,–,–,–,–,–,–,–,–,–,–
COc1ccc2c(c1)c(CC(=O)O)c(C)n2C(=O)c1ccc(Cl)cc1 [INDOMETHACIN],97.5%,78.3%,–,–,–,–,–,–,–,–,–,–
CC1CCN(c2nc(-c3ccc(Cl)cc3)nc3ccc(Br)cc23)CC1,85.2%,55.1%,–,–,–,–,–,–,–,–,–,–
Brc1ccc2nc(-c3ccccc3)nc(N3CCN(c4ccccc4)CC3)c2c1,inactive,40.7%,–,–,–,–,–,–,–,–,–,–
CC1CCN(c2nc(-c3ccccc3)nc3ccccc23)CC1,88%,69%,–,–,–,–,–,–,–,–,–,–
CC1CCN(c2nc(-c3ccc(Cl)cc3)nc3ccccc23)CC1,inactive,55.1%,–,–,–,–,–,–,–,–,–,–
Nc1nnc(C2CCN(c3nc(-c4ccccc4)nc4ccccc34)CC2)s1,83.2%,73%,Non-toxic,Non-toxic,–,Non-toxic,Non-toxic,Non-toxic,Non-toxic,Toxic,Toxic,Toxic
CC1CCN(c2nc(-c3ccccc3)nc3ccc(I)cc23)CC1,85.7%,56.4%,–,–,–,–,–,–,–,–,–,–
Clc1ccc(-c2nc(N3CCC(c4ccccc4)CC3)c3cc(Br)ccc3n2)cc1,106.1%,50%,Non-toxic,Non-toxic,Toxic,Non-toxic,Non-toxic,Non-toxic,Non-toxic,–,–,–
O=c1[nH]nc(C2CCN(c3nc(-c4ccccc4)nc4ccccc34)CC2)s1,81.5%,12.7%,Non-toxic,Non-toxic,–,Non-toxic,Non-toxic,Non-toxic,Non-toxic,–,–,–
CCOC(=O)C1CCN(c2nc(-c3ccccc3)nc3ccccc23)CC1,98.5%,70.3%,Non-toxic,Non-toxic,–,Non-toxic,Non-toxic,Non-toxic,Non-toxic,–,–,–
CN1CCN(c2nc(-c3ccc(Cl)cc3)nc3ccccc23)CC1,inactive,37%,–,–,–,–,–,–,–,–,–,–
CC1CCN(c2nc(-c3ccccc3)nc3ccc(Br)cc23)CC1,inactive,57.8%,–,–,–,–,–,–,–,–,–,–
CC1CCN(c2nc(-c3ccc(Cl)cc3)nc3ccc(I)cc23)CC1,82.3%,45.8%,–,–,–,–,–,–,–,–,–,–
S=c1[nH]nc(C2CCN(c3nc(-c4ccccc4)nc4ccccc34)CC2)s1,88%,71.3%,Non-toxic,Non-toxic,–,Non-toxic,Non-toxic,Non-toxic,Non-toxic,–,–,–
